ChEMBL document CHEMBL1811801, “Structural modifications of quinolone-3-carboxylic acids with anti-HIV activity” (Bioorg Med Chem, 2011)

Key:
[1] = Cytotoxicity against human C8166 cells by MTT assay; assay type: cell-based
In short: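 Uninfected C8166 cells exposed to compound; viability read by MTT assay. CC50 is the concentration lowering normal uninfected cell viability by 50%. Values are means of at least two separate experiments.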

[2] = test system: Human immunodeficiency virus 1; assay: Antiviral activity against HIV1 LAI 3B infected in human C8166 cells assessed as protection against virus-induced cytopathic effect by MTT assay; assay type: functional, organism-based; settings: Human immunodeficiency virus 1, LAI 3B
In short: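 C8166 cells infected with wild-type HIV-1 (LAI strain IIIB); protection from viral cytopathogenicity read by MTT assay. EC50 is the concentration protecting cells against virus-induced cytopathogenicity by 50%. Values are means of at least two separate experiments.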

[3] = Selectivity index, ratio of CC50 for human C8166 cells to EC50 for HIV1 LAI 3B; assay type: toxicity, cell-based; settings: read-out: Ratio CC50/EC50

SMILES	CC50 [1] [µM]	EC50 [2] [µM]	selectivity ratio [3]
CCCCCn1cc(C(=O)O)c(=O)c2c(O)c(Cc3cccc(Cl)c3F)ccc21	39.9	23.5	1.7
CCCn1cc(C(=O)O)c(=O)c2c(O)c(Cc3cccc(Cl)c3F)ccc21	24.2	2.79	8.66
CCCCn1cc(C(=O)O)c(=O)c2c(O)c(Cc3cccc(Cl)c3F)ccc21	19.9	8.09	2.47
CC(C)n1cc(C(=O)O)c(=O)c2c(O)c(Cc3cccc(Cl)c3F)ccc21	26.5	4.44	5.97
CC(C)Cn1cc(C(=O)O)c(=O)c2c(O)c(Cc3cccc(Cl)c3F)ccc21	19.5	3.47	5.63
CCC(C)n1cc(C(=O)O)c(=O)c2c(O)c(Cc3cccc(Cl)c3F)ccc21 (stereo unspecified)	30.7	1.83	16.8
CC(C)(C)n1cc(C(=O)O)c(=O)c2c(O)c(Cc3cccc(Cl)c3F)ccc21	400	4.53	88.3
O=C(O)c1cn(C2CC2)c2ccc(Cc3cccc(Cl)c3F)c(O)c2c1=O	39.1	2.01	19.5
O=C(O)c1cn(C2CCCC2)c2ccc(Cc3cccc(Cl)c3F)c(O)c2c1=O	12.4	3.87	3.21
O=C(O)c1cn(C2CCCCC2)c2ccc(Cc3cccc(Cl)c3F)c(O)c2c1=O	17.4	2.81	6.18
CC(C)[C@@H](CO)n1cc(C(=O)O)c(=O)c2c(O)c(Cc3cccc(Cl)c3F)ccc21	125	0.13	962
COc1cc2c(cc1Cc1cccc(Cl)c1F)c(=O)c(C(=O)O)cn2[C@H](CO)C(C)C [ELVITEGRAVIR]	17.2	0.00021	81900
